Assay results of several laboratories.
Converted amounts (≈) assume the structure as drawn.

| Structure (SMILES) | organism | test | system | conditions | endpoint | value |
| --- | --- | --- | --- | --- | --- | --- |
| CC(=O)ON=C1C=CC(=C(C#N)c2ccccc2)C=C1 | Pichia kudriavzevii | microbial growth, broth dilution | ATCC14243 | 48 h | MIC | 16 µg/mL (≈ 60.5 µM) |
| OC(Cn1cncn1)(Cn1cncn1)c1ccc(F)cc1F | Pichia kudriavzevii | microbial growth, broth dilution | – | – | MIC80 | 16 µg/mL (≈ 52.2 µM) |
| N#CC(=C1C=CC(=NOC(=O)OCc2ccccc2)C=C1)c1ccccc1 | Pichia kudriavzevii | microbial growth, broth dilution | ATCC14243 | 48 h | MIC | 128 µg/mL (≈ 359 µM) |
| CC1=C(Cc2cn(CCN3CCN(C(=O)OC(C)(C)C)CC3)nn2)C(=O)c2ccccc2C1=O | Schistosoma mansoni | parasite growth | – | 72 h, larva | IC50 | 1890 nM |
| O=C(Nc1ccc(Cl)cc1)c1ccc(COC(Cn2ccnc2)c2ccc(Cl)cc2Cl)cc1 (stereo not drawn) | Pichia kudriavzevii | microbial growth, broth dilution | – | – | MIC80 | 0.125 µg/mL (≈ 0.25 µM) |
| CC1=C(Cc2cn(CCN3CCC(F)(F)CC3)nn2)C(=O)c2ccccc2C1=O | Schistosoma mansoni | parasite growth | – | 72 h, larva | IC50 | 1600 nM |
| C#CCOC(=O)ON=C1C=CC(=C(C#N)c2ccccc2)C=C1 | Pichia kudriavzevii | microbial growth, broth dilution | ATCC14243 | 48 h | MIC | 16 µg/mL (≈ 52.6 µM) |
| O=C(Nc1cccc(Br)c1)c1ccc(COC(Cn2ccnc2)c2ccc(Cl)cc2Cl)cc1 (stereo not drawn) | Pichia kudriavzevii | microbial growth, broth dilution | – | – | MIC80 | 0.06 µg/mL (≈ 0.11 µM) |
| C#CCON=C1C=CC(=C(C#N)c2ccccc2)C=C1 | Pichia kudriavzevii | microbial growth, broth dilution | ATCC14243 | 48 h | MIC | 32 µg/mL (≈ 123 µM) |
| CC1=C(Cn2cc([Si](C)(C)C)nn2)C(=O)c2ccccc2C1=O | Schistosoma mansoni | parasite growth | – | 72 h, larva | IC50 | 1570 nM |
| O=C(Nc1ccc2cccnc2c1)c1ccc(COC(Cn2ccnc2)c2ccc(Cl)cc2Cl)cc1 (stereo not drawn) | Pichia kudriavzevii | microbial growth, broth dilution | – | – | MIC80 | 8 µg/mL (≈ 15.5 µM) |
| CC1=C(Cn2cc(C(C)(C)O)nn2)C(=O)c2ccccc2C1=O | Schistosoma mansoni | parasite growth | – | 72 h, larva | IC50 | 1050 nM |
| CC(=O)N1CCN(c2ccc(OCC3COC(Cn4ccnc4)(c4ccc(Cl)cc4Cl)O3)cc2)CC1 (stereo not drawn) | Pichia kudriavzevii | microbial growth, broth dilution | ATCC14243 | 48 h | MIC | 8 µg/mL (≈ 15.1 µM) |
| O=C(Nc1cccc(Cl)c1)c1ccc(COC(Cn2ccnc2)c2ccc(Cl)cc2Cl)cc1 (stereo not drawn) | Pichia kudriavzevii | microbial growth, broth dilution | – | – | MIC80 | 0.25 µg/mL (≈ 0.499 µM) |
| CC1=C(Cn2cnc([N+](=O)[O-])n2)C(=O)c2ccccc2C1=O | Schistosoma mansoni | parasite growth | – | 72 h, larva | IC50 | 860 nM |
| C[C@@H]1[C@H](O)[C@@H](C)/C=C/C=C/C=C/C=C/C=C/C=C/C=C/[C@H](O[C@@H]2O[C@H](C)[C@@H](O)[C@H](N)[C@@H]2O)C[C@@H]2O[C@](O)(C[C@@H](O)C[C@@H](O)[C@H](O)CC[C@@H](O)C[C@@H](O)CC(=O)O[C@H]1C)C[C@H](O)[C@H]2C(=O)O | Pichia kudriavzevii | microbial growth, broth dilution | ATCC14243 | 48 h | MIC | 2 µg/mL (≈ 2.16 µM) |
| CC1=C(Cn2cc(COC3COC3)nn2)C(=O)c2ccccc2C1=O | Schistosoma mansoni | parasite growth | – | 72 h, larva | IC50 | 1080 nM |
| O=C1/C(=C/c2ccc3ccccc3c2O)NC(=S)N1c1ccccc1 | Fusarium solani | microbial growth, broth dilution | – | – | MIC | 20 µg/mL (≈ 57.7 µM) |
| C=CC(=O)ON=C1C=CC(=C(C#N)c2ccccc2)C=C1 | Pichia kudriavzevii | microbial growth, broth dilution | ATCC14243 | 48 h | MIC | 16 µg/mL (≈ 57.9 µM) |
| CC1=C(Cn2ccnn2)C(=O)c2ccccc2C1=O | Schistosoma mansoni | parasite growth | – | 72 h, larva | IC50 | 1050 nM |
| Clc1ccc(COC(Cn2ccnc2)c2ccc(Cl)cc2Cl)c(Cl)c1 (stereo not drawn) | Pichia kudriavzevii | microbial growth, broth dilution | – | – | MIC80 | 0.5 µg/mL (≈ 1.2 µM) |
| COc1cc(NC(=O)Cn2ccc3ccc(-c4nnc(C)o4)cc32)cc(OC)c1OC | Plasmodium knowlesi | parasite growth, SYBR Green | – | 30 h, blood stage | EC50 | 200 to 660 nM |
| O=C(Nc1ccc2ccccc2c1)c1ccc(COC(Cn2ccnc2)c2ccc(Cl)cc2Cl)cc1 (stereo not drawn) | Pichia kudriavzevii | microbial growth, broth dilution | – | – | MIC80 | 32 µg/mL (≈ 62 µM) |
| OC(Cn1cncn1)(Cn1cncn1)c1ccc(F)cc1F | Pichia kudriavzevii | microbial growth, broth dilution | ATCC6258 | 48 h | MIC | 0.7 µg/mL (≈ 2.29 µM) |
